For assay [1], the target named is T1, Tyrosine-protein phosphatase non-receptor type 1 (Homo sapiens, UniProt P18031).
T1 sequence (P18031 whole entry): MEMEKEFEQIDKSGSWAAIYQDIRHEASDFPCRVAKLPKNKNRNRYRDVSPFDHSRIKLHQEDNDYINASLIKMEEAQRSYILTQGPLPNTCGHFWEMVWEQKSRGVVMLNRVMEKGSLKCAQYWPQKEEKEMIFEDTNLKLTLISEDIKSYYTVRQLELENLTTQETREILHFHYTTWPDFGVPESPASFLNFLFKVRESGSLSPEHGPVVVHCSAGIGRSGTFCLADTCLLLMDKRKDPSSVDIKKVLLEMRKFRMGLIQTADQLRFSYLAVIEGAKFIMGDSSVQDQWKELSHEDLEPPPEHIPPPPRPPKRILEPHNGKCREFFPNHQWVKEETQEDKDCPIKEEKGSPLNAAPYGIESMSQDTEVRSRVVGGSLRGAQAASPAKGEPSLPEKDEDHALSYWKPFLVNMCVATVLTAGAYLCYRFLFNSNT
As to the kind of experiment: Inhibition of PTP1B (unknown origin)-mediated pNPP hydrolysis to 4-nitrophenol after 60 mins by spectrophotometric analysis. The procedure, abridged: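 Colorimetric pNPP assay at room temperature in 25 mM Tris pH 7.5, 75 mM NaCl, 1 mM DTT, 0.1% BSA. Compound dilution series was added, and the reaction was started with 5 nM PTP1B. After 60 min it was stopped with NaOH. 4-Nitrophenol was read at 405 nm, with corrections for substrate and compound absorbance.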

In assay [2] the target is T2, Tyrosine-protein phosphatase non-receptor type 2 (Homo sapiens, UniProt P17706).
T2 sequence (P17706 whole entry): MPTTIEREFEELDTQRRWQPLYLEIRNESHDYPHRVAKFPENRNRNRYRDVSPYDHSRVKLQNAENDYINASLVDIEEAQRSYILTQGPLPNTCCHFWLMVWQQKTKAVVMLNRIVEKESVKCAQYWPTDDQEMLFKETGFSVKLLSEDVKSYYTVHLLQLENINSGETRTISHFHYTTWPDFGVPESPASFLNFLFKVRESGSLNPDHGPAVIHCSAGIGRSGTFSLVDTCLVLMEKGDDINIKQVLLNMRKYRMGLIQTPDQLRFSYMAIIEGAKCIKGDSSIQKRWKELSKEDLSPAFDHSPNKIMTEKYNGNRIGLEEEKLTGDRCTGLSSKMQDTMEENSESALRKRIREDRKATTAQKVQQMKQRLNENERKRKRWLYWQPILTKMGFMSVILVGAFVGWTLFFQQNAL
Kind of assay: Inhibition of TCPTP (unknown origin).

The target in assay [3] is T1, Tyrosine-protein phosphatase non-receptor type 1. Kind of assay: Inhibition of PTP1B (unknown origin).

A value given as a limit tells only on which side of the number the result lay.

`O=C(O)c1ccc(CC(c2nc3ccccc3[nH]2)S(=O)(=O)Nc2ccc(F)cc2)cc1` (stereo not given) yielded a Ki in assay [1] of over 500 µM.
Still for that read-out and setting: as for `O=C(O)COc1ccc(CC(c2nc3ccccc3[nH]2)S(=O)(=O)Nc2ccc(F)cc2)cc1O` (stereo not given), the figure is 162 µM.
Consider `O=C(O)C(=O)Nc1ccc(CC(c2nc3ccccc3[nH]2)S(=O)(=O)Nc2ccc(F)cc2)cc1` (stereo not given), for which the inhibition constant Ki in assay [1] worked out at 67.5 µM.
Turning to `O=S(=O)(Nc1ccc(F)cc1)C(Cc1ccc(O)c(O)c1)c1nc2ccccc2[nH]1` (stereo not given), in assay [1], the inhibitory constant (Ki) is 211 µM.
In assay [1], `O=C(O)COc1ccc(CC(c2nc3ccccc3o2)S(=O)(=O)Nc2ccc(F)cc2)cc1O` (stereo not given) had a Ki of 66.5 µM. Against the preceding molecule, the Ki is about 3.2-fold lower.
The same measure, in the same setting: as for `O=C(O)C(=O)Nc1ccc(C[C@H](c2nc3ccccc3o2)S(=O)(=O)Nc2ccc(F)cc2)cc1`, the figure is 35 µM; as for `CN(c1ccc(F)cc1)S(=O)(=O)C(Cc1ccc(NC(=O)C(=O)O)cc1)c1nc2ccccc2[nH]1` (stereo not given), 125 µM.
On to `NS(=O)(=O)C(Cc1ccc(NC(=O)C(=O)O)cc1)c1nc2ccccc2o1` (stereo not given), for which the values for the Ki in assay [2] and in assay [1] were 137 µM and 331 µM, respectively.
`CC(C)(C)NS(=O)(=O)C(Cc1ccc(NC(=O)C(=O)O)cc1)c1nc2ccccc2o1` (stereo not given): the inhibition constant (Ki) in assay [2] stood at 135 µM; in assay [1], 228 µM.
On the same counts, the results for `CCCCNS(=O)(=O)C(Cc1ccc(NC(=O)C(=O)O)cc1)c1nc2ccccc2o1` (stereo not given) are 33.4 µM and 82.4 µM.
`O=C(O)C(=O)Nc1ccc(CC(c2nc3ccccc3o2)S(=O)(=O)NCCc2ccc(Cl)cc2)cc1` (stereo not given) showed an inhibitory constant (Ki) in assay [1] of 41 µM. This counts as double-digit micromolar.
For the molecule `O=C(O)C(=O)Nc1ccc(CC(c2nc3ccccc3o2)S(=O)(=O)N(Cc2ccc(F)cc2)Cc2ccc(F)cc2)cc1` (stereo not given), the affinity in assay [1] corresponds to a Ki of 10 µM.
Turning to `O=C(O)C(=O)Nc1ccc(C[C@H](c2nc3ccccc3o2)S(=O)(=O)N(Cc2ccc(Cl)cc2)Cc2ccc(Cl)cc2)cc1`, the inhibitory constant (Ki) came to 3.7 µM in assay [2] and 6.7 µM in assay [1].
As for `O=C(O)C(=O)Nc1ccc(CC(c2nc3ccccc3o2)S(=O)(=O)N(Cc2ccccc2C(F)(F)F)Cc2ccccc2C(F)(F)F)cc1` (stereo not given), the affinity in assay [1] corresponds to a Ki of 6.8 µM.
As for `O=C(O)C(=O)Nc1ccc(CC(c2nc3ccccc3o2)S(=O)(=O)N(Cc2cccc(C(F)(F)F)c2)Cc2cccc(C(F)(F)F)c2)cc1` (stereo not given), the Ki in assay [2] came out at 21 µM; in assay [1], 35 µM.
For `O=C(O)C(=O)Nc1ccc(CC(c2nc3ccccc3o2)S(=O)(=O)N(Cc2ccc(C(F)(F)F)cc2)Cc2ccc(C(F)(F)F)cc2)cc1` (stereo not given), the inhibition constant (Ki) in assay [2] turned out to be 12.5 µM; in assay [1], 7.7 µM.
For `COc1ccc(CN(Cc2ccc(OC)cc2)S(=O)(=O)C(Cc2ccc(NC(=O)C(=O)O)cc2)c2nc3ccccc3o2)cc1` (stereo not given) the same measures were 18.9 µM and 14 µM.
For the molecule `O=C(O)C(=O)Nc1ccc(CC(c2nc3ccccc3o2)S(=O)(=O)N(Cc2ccc(OC(F)(F)F)cc2)Cc2ccc(OC(F)(F)F)cc2)cc1` (stereo not given), the figures for the inhibitory constant (Ki) in assay [2] and in assay [1] were 17.2 µM and 16.8 µM, respectively.
Regarding `CC(C)(C)c1ccc(CN(Cc2ccc(C(C)(C)C)cc2)S(=O)(=O)C(Cc2ccc(NC(=O)C(=O)O)cc2)c2nc3ccccc3o2)cc1` (stereo not given), the inhibitory constant (Ki) was found to be 6.4 µM in assay [2] and 14.9 µM in assay [1].
`O=C(O)CN(CC(=O)O)S(=O)(=O)C(Cc1ccc(NC(=O)C(=O)O)cc1)c1nc2ccccc2o1` (stereo not given): the Ki in assay [2] amounted to 22 µM; in assay [1], 235 µM.
On the same counts, the results for `Cc1ccc(NS(=O)(=O)C(Cc2ccc(NC(=O)C(=O)O)cc2)c2nc3ccccc3o2)cc1` (stereo not given) are 9.2 µM and 62 µM.
For the molecule `O=C(O)C(=O)Nc1ccc(CC(c2nc3ccccc3o2)S(=O)(=O)Nc2ccc(C(F)(F)F)cc2)cc1` (stereo not given), the results for the inhibitory constant (Ki) in assay [2] and in assay [1] were 8 µM and 23.6 µM, respectively.
`COc1ccc(NS(=O)(=O)C(Cc2ccc(NC(=O)C(=O)O)cc2)c2nc3ccccc3o2)cc1` (stereo not given): the Ki is 134 µM in assay [2] and 68.8 µM in assay [1].
For `CC(C)Oc1ccc(NS(=O)(=O)C(Cc2ccc(NC(=O)C(=O)O)cc2)c2nc3ccccc3o2)cc1` (stereo not given) the same measures were 101 µM and 92 µM.
Turning to `CC(=O)NS(=O)(=O)C(Cc1ccc(NC(=O)C(=O)O)cc1)c1nc2ccccc2o1` (stereo not given), the Ki in assay [2] turned out to be 86.5 µM; in assay [1] it was 63 µM.
As to `O=C(O)C(=O)Nc1ccc(CC(c2nc3ccccc3o2)S(=O)(=O)NC(=O)c2ccccc2)cc1` (stereo not given), the Ki in assay [2] is 256 µM; in assay [1], 125 µM.
On to `O=C(O)C(=O)Nc1ccc(CC(c2nc3ccccc3o2)S(=O)(=O)NC(=O)c2ccc(Cl)cc2)cc1` (stereo not given), for which the results for the inhibitory constant (Ki) in assay [2] and in assay [1] were 13.1 µM and 82.4 µM, respectively.
With `CCc1cc(CN(C(C)=O)C(=O)NCCCCOc2cccc(O)c2C(=O)OC)ccc1N(C(=O)C(=O)O)c1ccccc1C(=O)O`, affinity in assay [3] was put at a Ki of 0.018 µM.

Source of the values: ChEMBL document CHEMBL2375266, “Design and synthesis of 2-substituted benzoxazoles as novel PTP1B inhibitors” (Bioorg Med Chem Lett, 2013).
